Paper PMC2873786 (Organic & biomolecular chemistry, 2009)
Like-named read-outs stand apart in the source and are kept apart here.

How the values were obtained:
[1] = cited from earlier work
[2] = calculated, gas-phase; ref 18c; cited from earlier work
[3] = Anodic peak potentials by differential pulse voltammetry; type: physicochemical; settings: 298 K versus Ag/AgCl, at the pKa
Summary of the method: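 Glassy carbon working electrode (alumina-polished between trials), Ag/AgCl reference, platinum wire counter. Buffer was 10 mM potassium phosphate with KCl electrolyte, pH set with KOH or HCl. Compound was added from a 25 mM ethanol stock, pH was measured, and the solution was argon-purged 1 min. DPV used 0.05 s pulse width, 0.2 s pulse period and 10 mV/s at 298 K. […].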

[4] = Inhibited autoxidation of styrene; settings: for kinh: 303 K in chlorobenzene, initiated by AMVN, styrene autoxidation; for inhibition rate constant, fold lower than for 1: relative to 1
[5] = B3LYP calculated gas-phase O–H BDEs, ionization potentials and acidities; settings: predicted; 5a vs 2, 6a vs 3
[6] = Spectrophotometric determination of pKa values; type: physicochemical; settings: 298 K, 10 mM potassium phosphate, 200 mM KCl, spectrophotometry
Summary of the method: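 UV spectra were recorded in buffer at varied pH, blank first. Compound was added from a 25 mM ethanol stock and the pH was remeasured. Aryloxide fraction came from absorbance at λmax, normalised between low- and high-pH limits. pKa was obtained by fitting the fraction versus pH to a sigmoidal function.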

oCOX-1 peroxidase = target: T1, oCOX-1 peroxidase (Ovis aries, UniProt P05979); experiment: Effect on reduction of PPHP to PPA; type: biochemical, ovine; settings: for peroxidase activation at low concentration: at 100 μM, compared with 1-3; for increase in peroxidase activity of oCOX-1: at a concentration of 1 mM, PPHP to PPA
T1 sequence (P05979 25-600): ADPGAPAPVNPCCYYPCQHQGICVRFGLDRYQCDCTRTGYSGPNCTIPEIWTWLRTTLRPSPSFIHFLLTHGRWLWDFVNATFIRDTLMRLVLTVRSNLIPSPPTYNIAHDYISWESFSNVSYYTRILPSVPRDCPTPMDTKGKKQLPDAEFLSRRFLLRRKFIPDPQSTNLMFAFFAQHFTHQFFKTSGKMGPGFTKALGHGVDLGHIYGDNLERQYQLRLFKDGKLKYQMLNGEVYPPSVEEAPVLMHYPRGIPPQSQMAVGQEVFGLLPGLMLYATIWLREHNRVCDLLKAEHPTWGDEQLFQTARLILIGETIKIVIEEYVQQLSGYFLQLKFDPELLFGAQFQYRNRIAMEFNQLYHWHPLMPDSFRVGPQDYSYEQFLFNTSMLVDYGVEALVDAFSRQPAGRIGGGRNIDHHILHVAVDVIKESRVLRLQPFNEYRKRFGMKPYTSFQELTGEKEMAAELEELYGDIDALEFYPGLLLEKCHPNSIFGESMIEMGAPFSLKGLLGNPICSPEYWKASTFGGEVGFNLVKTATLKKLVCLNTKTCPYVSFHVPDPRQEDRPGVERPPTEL
Summary of the method: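 Ovine COX-1 was held 30 min on ice with 2 equiv hematin in Tris·HCl pH 8.0 without phenol. It was warmed 5 min at 37 °C with or without compound. PPHP (10 μM final) was prewarmed 2 min. The reaction was started with enzyme at 5.4 nM and quenched after 8 s with ice-cold ether–methanol–citric acid. The organic phase was dried under nitrogen, redissolved in 65% methanol–water, and analysed by HPLC for PPA formation.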

HepG2 cells = experiment: Cytotoxicity assay with HepG2 cell line; type: cell-based, human; settings: for intracellular ATP levels, fold control levels: HepG2, 24 h exposure; for decrease of total intracellular ATP concentration compared to control: 2 mM (highest exposure level)
Summary of the method: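 HepG2 cells (ATCC) were grown in DMEM with 10% FBS, non-essential amino acids, penicillin–streptomycin, pyruvate and glutamine, under 5% CO₂ at 37 °C. Cells were seeded at 10⁵ cells/mL with ethanol or water vehicle below 0.5%. Serial compound dilutions, up to 2 mM, were applied for 24 h with 2–3 replicates per dose. Cells were lysed for 5 min and ATP read by luciferin–luciferase luminescence after 10 min at room temperature. Values were taken relative to untreated control.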

ovine COX-1 = target: T2, ovine COX-1 (Ovis aries, UniProt P05979); experiment: Inhibition of oCOX-1; type: biochemical; settings: for oCOX-1 inhibition (prostaglandin biosynthesis), fold more effective than ApAP: relative to ApAP; for oCOX-1 inhibition, fold less effective than 1: relative to 1
T2 sequence (P05979 25-600): T1 sequence (P05979 25-600)
Summary of the method: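 Ovine COX-1 was purified from ram seminal vesicles and held 30 min on ice with 2 equiv hematin in Tris·HCl pH 8.0 plus 500 μM phenol. It was then warmed 2 min at 37 °C with compound. The reaction used [¹⁴C]arachidonic acid (0.5 μM final, prewarmed 30 s) and was started with enzyme at 5.4 nM. It was quenched after 8 s with acidic ether–methanol containing BHA. Products were resolved by radio-TLC. Activity was expressed as % of control, 4–6 values per point.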

[7] = reference antioxidants; ref 27b; cited from earlier work
oCOX-1 = target: T3, oCOX-1 (Ovis aries, UniProt P05979); experiment: pH-dependent inhibition of COX-1; type: biochemical, ovine; settings: pH 6.6 to 8.5; 0.5 mM 1; 1.0 mM 2 and 3
T3 sequence (P05979 25-600): T1 sequence (P05979 25-600)
Summary of the method: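 COX-1 radiolabelled arachidonic acid (0.5 μM) assay: hematin-reconstituted enzyme at 5.4 nM, 8 s reaction at 37 °C, radio-TLC. Buffers were Tris·HCl at pH 8.5, 8.0 and 7.4, and sodium phosphate at pH 8.0, 7.4 and 6.6, all with 500 μM phenol. Compound was present at 0.5 or 1.0 mM final. Activity was expressed as % of the uninhibited control in the same buffer and pH. Significance was tested by Student t-test.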

[8] = target: T4, soybean lipoxygenase-1 (sLOX-1) (Glycine max, UniProt P08170); experiment: Inhibition of sLOX-1; type: biochemical; settings: up to 0.25 mM
T4 sequence (P08170 1-839): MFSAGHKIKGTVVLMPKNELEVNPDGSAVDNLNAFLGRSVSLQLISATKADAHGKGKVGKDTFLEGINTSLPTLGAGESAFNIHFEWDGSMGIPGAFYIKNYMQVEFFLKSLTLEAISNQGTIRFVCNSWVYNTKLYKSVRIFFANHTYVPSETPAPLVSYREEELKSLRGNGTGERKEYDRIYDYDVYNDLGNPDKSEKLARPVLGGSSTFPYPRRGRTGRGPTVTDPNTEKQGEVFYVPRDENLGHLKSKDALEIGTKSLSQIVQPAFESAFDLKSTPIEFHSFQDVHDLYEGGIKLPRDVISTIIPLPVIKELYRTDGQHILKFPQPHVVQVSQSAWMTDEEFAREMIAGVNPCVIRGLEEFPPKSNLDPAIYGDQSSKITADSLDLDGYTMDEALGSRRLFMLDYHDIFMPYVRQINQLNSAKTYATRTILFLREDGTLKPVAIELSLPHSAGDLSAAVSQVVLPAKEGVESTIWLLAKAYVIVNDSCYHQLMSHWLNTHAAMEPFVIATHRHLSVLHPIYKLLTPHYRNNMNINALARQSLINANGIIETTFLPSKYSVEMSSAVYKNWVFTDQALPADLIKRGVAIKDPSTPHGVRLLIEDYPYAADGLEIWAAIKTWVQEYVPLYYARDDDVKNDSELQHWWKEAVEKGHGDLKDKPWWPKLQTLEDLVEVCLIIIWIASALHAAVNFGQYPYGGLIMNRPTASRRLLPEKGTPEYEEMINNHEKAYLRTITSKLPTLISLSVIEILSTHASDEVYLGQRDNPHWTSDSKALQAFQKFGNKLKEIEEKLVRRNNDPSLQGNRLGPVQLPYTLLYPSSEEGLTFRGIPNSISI
Summary of the method: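 Soybean LOX-1 was purified from a commercial preparation. Linoleic acid (20 μM) was in 100 mM borate pH 9.2. Compound was added from ethanol at […] final (<5% ethanol), then enzyme at 3 nM final. Initial rates (<10% conversion) were followed at 234 nm as 13-HPODE formation. Rates were expressed relative to no-compound controls, 4–6 values per point, and IC50 was derived.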

SMILES | stability under ambient conditions [1] | IP [2] [kcal/mol] | O–H BDE [2] [kcal/mol] | Epa @ pKa [3] [V] | kinh [4] | pKa [6] | pH-dependence of oCOX-1 inhibition (oCOX-1) | increase in peroxidase activity of oCOX-1 (oCOX-1 peroxidase) | other results
CN(C)c1ccc(O)cc1 [4a, reference compound] | too unstable | 157.7 | 76.0 | – | – | – | – | – | –
CN(C)c1ccc(O)cn1 [5a] | quite stable | 164.6 | 77.0 | 0.12 | 4.8 × 10^6 ^d M^−1 s^−1 | 9.27 | – | – | O–H BDE lower than in 2 and 3 [5]: 5 to 6 kcal/mol; effect on peroxidase activity at higher concentration (oCOX-1 peroxidase; above 100 μM): abolishes peroxidase activity; peroxidase activation at low concentration (oCOX-1 peroxidase): greater peroxidase activation; effect on ATP production (HepG2 cells; HepG2, 24 h, by 500 μM exposure): eliminating ATP production; intracellular ATP levels, fold control levels (HepG2 cells; 10 μM): ca. 1.75 fold; cytotoxicity in preliminary HepG2 viability assays (HepG2 cells; HepG2 cell culture): relatively toxic; oCOX-1 inhibition (prostaglandin biosynthesis), fold more effective than ApAP (ovine COX-1): ca. 12 fold
CN(C)c1ncc(O)cn1 [6a] | quite stable | 174.6 | 78.3 | 0.31 | 1.1 × 10^6 ^d M^−1 s^−1 | 8.18 | – | – | O–H BDE lower than in 2 and 3 [5]: 5 to 6 kcal/mol; peroxidase activation at low concentration (oCOX-1 peroxidase): greater peroxidase activation; decrease of total intracellular ATP concentration compared to control (HepG2 cells; HepG2, 24 h): 31.3 ± 1.0%; intracellular ATP concentration relative to control (HepG2 cells; HepG2, 24 h, beyond 1 mM): at or above the control; intracellular ATP levels, fold control levels (HepG2 cells; 100 μM): ca. 1.8 fold; oCOX-1 inhibition (prostaglandin biosynthesis), fold more effective than ApAP (ovine COX-1): ca. 12 fold
Cc1cc(C(C)(C)C)c(O)c(C(C)(C)C)c1 [BHT, butylated hydroxytoluene] | – | – | – | – | – | – | – | – | kinh [7]: 140000 M⁻¹ s⁻¹
CC(=O)Nc1ccc(O)cc1 [compound 1, Acetaminophen, reference compound] | – | – | – | 0.32 | 500000 M⁻¹ s⁻¹ | – | did not change significantly | 11 fold | kinh ([4]; listed as ApAP): 500000 M⁻¹ s⁻¹; inhibition rate constant, fold larger than that of BHT ([4]; relative to BHT): ~4 fold; inhibition of sLOX-1 [8]: does not inhibit; decrease of total intracellular ATP concentration compared to control (HepG2 cells; HepG2, 24 h): 24.8 ± 1.0%; IC50 (ovine COX-1): 250 µM
CC(=O)Nc1ccc(O)cn1 [compound 2] | – | – | – | 0.48 | 40000 M⁻¹ s⁻¹ | 8.28 | markedly improved at higher pH | only slightly | inhibition rate constant, fold lower than for 1 [4]: 12.5 fold; oCOX-1 inhibition, fold less effective than 1 (ovine COX-1): ca. 1.6 fold
CC(=O)Nc1ncc(O)cn1 [compound 3] | – | – | – | 1.02 | 10000 M⁻¹ s⁻¹ | 5.89 | markedly improved at higher pH | only slightly | inhibition rate constant, fold lower than for 1 [4]: 50 fold; oCOX-1 inhibition, fold less effective than 1 (ovine COX-1): ~3 fold
Cc1c(C)c2c(c(C)c1O)CC[C@@](C)(CCC[C@H](C)CCC[C@H](C)CCCC(C)C)O2 [α-tocopherol] | – | – | – | – | – | – | – | – | kinh [7]: 3.2e+06 M⁻¹ s⁻¹
